The target of test [1] is 72 kDa type IV collagenase (Homo sapiens, UniProt P08253). As to the kind of experiment: Inhibition of human recombinant MMP2 using Mca-Lys-Pro-Leu-Gly-Leu-Dpa-Ala-Arg-NH2 substrate by spectrophotometry. Summed up: (§1)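 Fluorogenic cleavage kinetics with 0.2–0.5 nM recombinant human MMP in 50 mM Tris/HCl pH 6.8 with 10 mM CaCl2 at 25 °C. […] Fluorescence is monitored. Ki is derived by the Horovitz–Levitski method, as the mean ± SD of three experiments.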

The target of test [2] is Matrix metalloproteinase-9 (Homo sapiens, UniProt P14780). Briefly: Inhibition of human recombinant MMP9 using Mca-Lys-Pro-Leu-Gly-Leu-Dpa-Ala-Arg-NH2 substrate by spectrophotometry. Summed up:
as §1

In test [3] the target is Macrophage metalloelastase (Mus musculus) (UniProt P34960). Briefly: Inhibition of mouse recombinant MMP12 using Mca-Lys-Pro-Leu-Gly-Leu-Dpa-Ala-Arg-NH2 substrate by spectrophotometry.
Another test addresses T1, Matrilysin (Homo sapiens, UniProt P09237).
T1 sequence (P09237 whole entry): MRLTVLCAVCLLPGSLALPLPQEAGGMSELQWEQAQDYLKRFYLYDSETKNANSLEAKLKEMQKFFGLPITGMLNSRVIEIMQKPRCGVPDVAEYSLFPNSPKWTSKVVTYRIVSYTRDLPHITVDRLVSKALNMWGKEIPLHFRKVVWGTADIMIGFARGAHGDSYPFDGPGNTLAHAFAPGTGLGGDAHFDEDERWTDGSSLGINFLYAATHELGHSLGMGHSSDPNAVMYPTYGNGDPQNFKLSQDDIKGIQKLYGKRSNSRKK
As to the kind of experiment: Inhibition of human recombinant MMP7 using Mca-Lys-Pro-Leu-Gly-Leu-Dpa-Ala-Arg-NH2 substrate by spectrophotometry. Summed up: as §1

Test [4] deals with Macrophage metalloelastase (Homo sapiens, UniProt P39900). As to the kind of experiment: Inhibition of human recombinant MMP12 using Mca-Lys-Pro-Leu-Gly-Leu-Dpa-Ala-Arg-NH2 substrate by spectrophotometry. An outline of the steps: as §1
A further test concerns the target Collagenase 3 (Homo sapiens, UniProt P45452). As to the kind of experiment: Inhibition of human recombinant MMP13 using Mca-Lys-Pro-Leu-Gly-Leu-Dpa-Ala-Arg-NH2 substrate by spectrophotometry. An outline of the steps:
as §1

The species entered for test [5] is Homo sapiens. As to the kind of experiment: Selectivity index, ratio of Ki for inhibition of human recombinant MMP13 for Ki for inhibition of human recombinant MMP12.
The species named for test [6] is Homo sapiens. Briefly: Selectivity index, ratio of Ki for inhibition of human recombinant MMP7 for Ki for inhibition of human recombinant MMP12.
Test [7] is filed under the species Homo sapiens. Briefly: Selectivity index, ratio of Ki for inhibition of human recombinant MMP9 for Ki for inhibition of human recombinant MMP12.

As usually defined, the pKi is −log10 of the Ki, conventionally taken in molar units.

pKi: −log10 of the molar value. Activity calls are given as the source filed them. The rule behind the calls is not given here.

Sequence of Macrophage metalloelastase (P39900 whole entry): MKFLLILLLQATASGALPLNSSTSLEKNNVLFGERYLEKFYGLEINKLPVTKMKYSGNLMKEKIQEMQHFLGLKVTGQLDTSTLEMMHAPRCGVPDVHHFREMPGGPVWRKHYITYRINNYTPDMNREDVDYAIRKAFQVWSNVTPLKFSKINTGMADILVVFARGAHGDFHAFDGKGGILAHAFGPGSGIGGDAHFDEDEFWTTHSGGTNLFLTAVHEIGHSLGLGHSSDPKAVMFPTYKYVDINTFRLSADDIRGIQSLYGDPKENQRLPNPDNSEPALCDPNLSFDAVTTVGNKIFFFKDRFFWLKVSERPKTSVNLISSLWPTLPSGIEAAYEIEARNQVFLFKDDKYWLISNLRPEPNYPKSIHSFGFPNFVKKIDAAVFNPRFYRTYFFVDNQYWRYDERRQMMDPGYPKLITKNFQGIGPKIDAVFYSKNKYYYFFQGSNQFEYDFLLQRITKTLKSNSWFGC
Sequence of Macrophage metalloelastase (Mus musculus) (P34960 110-473 limits assumed): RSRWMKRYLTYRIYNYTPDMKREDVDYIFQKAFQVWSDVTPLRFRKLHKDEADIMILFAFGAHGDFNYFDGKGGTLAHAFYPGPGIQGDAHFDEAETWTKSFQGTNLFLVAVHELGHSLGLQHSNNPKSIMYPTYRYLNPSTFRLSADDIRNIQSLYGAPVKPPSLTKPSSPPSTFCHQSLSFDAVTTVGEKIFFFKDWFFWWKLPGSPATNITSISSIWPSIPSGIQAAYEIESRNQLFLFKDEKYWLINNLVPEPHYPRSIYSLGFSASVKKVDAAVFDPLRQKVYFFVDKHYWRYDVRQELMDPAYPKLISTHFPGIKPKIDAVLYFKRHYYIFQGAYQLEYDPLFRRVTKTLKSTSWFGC
Sequence of 72 kDa type IV collagenase (P08253 whole entry): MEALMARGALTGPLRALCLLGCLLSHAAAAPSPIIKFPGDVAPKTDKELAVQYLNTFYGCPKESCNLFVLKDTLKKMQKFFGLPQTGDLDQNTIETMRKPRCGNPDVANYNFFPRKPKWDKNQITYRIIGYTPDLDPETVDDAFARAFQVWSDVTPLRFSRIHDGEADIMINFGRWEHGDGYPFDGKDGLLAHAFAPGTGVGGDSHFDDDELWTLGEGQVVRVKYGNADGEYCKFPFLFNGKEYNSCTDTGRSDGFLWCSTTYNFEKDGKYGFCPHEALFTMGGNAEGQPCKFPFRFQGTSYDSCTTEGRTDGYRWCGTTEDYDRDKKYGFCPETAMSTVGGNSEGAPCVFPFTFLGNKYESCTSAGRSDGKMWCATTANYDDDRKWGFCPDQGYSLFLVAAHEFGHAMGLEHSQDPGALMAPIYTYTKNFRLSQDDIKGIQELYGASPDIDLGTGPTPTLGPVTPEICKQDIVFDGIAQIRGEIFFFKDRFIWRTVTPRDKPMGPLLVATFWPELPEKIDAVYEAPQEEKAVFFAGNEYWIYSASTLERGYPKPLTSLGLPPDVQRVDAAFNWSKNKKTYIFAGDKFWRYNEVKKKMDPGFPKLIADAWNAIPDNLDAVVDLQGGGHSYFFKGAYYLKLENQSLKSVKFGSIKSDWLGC
Sequence of Matrix metalloproteinase-9 (P14780 whole entry): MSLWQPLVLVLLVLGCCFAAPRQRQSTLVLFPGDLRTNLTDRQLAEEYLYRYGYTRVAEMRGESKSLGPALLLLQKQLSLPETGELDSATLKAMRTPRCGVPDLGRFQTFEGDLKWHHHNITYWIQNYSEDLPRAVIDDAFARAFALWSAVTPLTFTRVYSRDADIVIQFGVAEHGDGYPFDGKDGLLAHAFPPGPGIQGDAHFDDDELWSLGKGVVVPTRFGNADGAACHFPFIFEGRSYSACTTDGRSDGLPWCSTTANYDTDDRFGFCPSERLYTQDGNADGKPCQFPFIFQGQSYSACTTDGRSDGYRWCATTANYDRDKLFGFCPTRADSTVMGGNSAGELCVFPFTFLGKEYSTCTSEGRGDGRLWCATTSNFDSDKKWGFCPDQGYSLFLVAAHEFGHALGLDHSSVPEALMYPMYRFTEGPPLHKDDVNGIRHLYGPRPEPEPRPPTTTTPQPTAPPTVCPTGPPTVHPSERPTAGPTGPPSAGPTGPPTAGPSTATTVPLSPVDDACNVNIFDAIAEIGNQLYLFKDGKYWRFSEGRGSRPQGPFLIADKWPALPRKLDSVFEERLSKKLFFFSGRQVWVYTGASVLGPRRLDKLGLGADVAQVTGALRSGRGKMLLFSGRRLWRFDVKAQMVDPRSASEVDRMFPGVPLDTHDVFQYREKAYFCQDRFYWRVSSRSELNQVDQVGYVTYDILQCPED

As for `CC(C)C[C@H]1C(=O)N[C@H](C(=O)O)Cc2ccc(cc2)OCCC[C@@H]1C(=O)NO`, the pKi is 6.52 in test [1]; 5.96 in test [2]; 7.41 on Matrilysin; 8.96 in test [4]; 7.51 at Collagenase 3. The “inhibition (qualitative)” value in test [3] was “Active”.

In the case of `CC(C)C[C@H]1C(=O)N[C@H](C(=O)N[C@@H](CCC(=O)O)C(=O)O)Cc2ccc(cc2)OCCC[C@@H]1C(=O)NO`, the pKi in test [1] was 6.40; in test [2], 5.68; on Matrilysin, 7.84; in test [4], 8.92; on Collagenase 3 it was 7.05. Further, the “inhibition (qualitative)” value in test [3] was “Active”. Moreover, the Ratio Ki amounted to 74 in the test listed under Homo sapiens [5] and 12 in the test listed under Homo sapiens [6].

Regarding `CC(C)C[C@H](CC(=O)NO)C(=O)N[C@@H](Cc1ccccc1)C(=O)O`, the pKi in test [1] is 6.79; in [2] it was 6.90; on Matrilysin, 6.49; in test [4] it was 7.93; on Collagenase 3 it was 7.09. Further, the “inhibition (qualitative)” value in [3] was “Active”.

For `CC(C)C[C@H](CC(=O)NO)C(=O)N[C@@H](Cc1ccccc1)C(=O)N[C@@H](CCC(=O)O)C(=O)NCCNC(=O)c1ccc(NN)nc1`, the pKi in test [1] is 6.65; in [2] it was 5.88; at Matrilysin, 6.21; in test [4], 8.12; at Collagenase 3 it was 7.11. In addition, in [3], the “inhibition (qualitative)” value is “Active”.

Take `CC(C)C[C@H](CC(=O)NO)C(=O)N[C@@H](Cc1ccc(OCCNC(=O)c2ccc(NN)nc2)cc1)C(=O)O`: the pKi in test [1] was < 5.30; in test [2] it was 6.81; at Matrilysin, < 5.30; in test [4] it was 8.05; at Collagenase 3, < 5.30. For the same compound, the Ratio Ki in the test filed under Homo sapiens [7] was found to be 17. Further, the “inhibition (qualitative)” value in test [3] was “Active”.

Turning to `CNC(=O)[C@H](CCCNC(=N)N)NC(=O)[C@@H]1Cc2ccc(cc2)OCCC[C@H](C(=O)NO)[C@@H](CC(C)C)C(=O)N1`, in test [3], the “inhibition (qualitative)” value is “Active”.
